# Legend:
# [1] = molecular target: T1, Protein kinase C, PKC; classical (Rattus norvegicus) (UniProt P05696+P68403+P63319); assay: Percent stimulation or inhibition of protein kinase C III activity for phosphatidylserine (PS) in the presence of [Ca2+].; format: protein assay; parameters: concentration or dose not given beside the values; details: values are per cent of control
# Procedure, shortened: (§1)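 Purified type III (α) PKC from rat brain soluble fraction. Substrate calf thymus H1 histone with 0.1 mM Ca2+, 5 mM magnesium acetate, 10 μM [32P]ATP and 2 μg/mL phosphatidylserine, no diolein. Most compounds at 10⁻⁴ M, given as percent of control activity.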
# [2] = tested on: MCF7S; assay: Cytostatic activity against MCF-7 cell proliferation.; format: functional, Homo sapiens; parameters: concentration or dose not given beside the values
# Procedure, shortened: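 MCF-7 cells in phenol red-free charcoal-treated medium given 10⁻⁶ M E2 plus test compound (3–10 μM), 6 days of growth. DNA expressed as percent of E2-treated cells. IC30 is the concentration giving 30% inhibition. Percent inhibition taken at 10⁻⁵ M, or at 10⁻⁶ M in a second series. Means of two experiments.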
# [3] = molecular target: T1, Protein kinase C, PKC; classical (Rattus norvegicus); assay: The percent stimulation or inhibition of protein kinase C III activity was determined for phosphatidylserine (PS) and diolein(PS+DO) in the presence of [Ca2+]; format: protein assay; parameters: concentration or dose not given beside the values; details: values are per cent of control
# Procedure, shortened: (§2)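 Type III (α) PKC purified from rat brain soluble fraction, assayed with calf thymus H1 histone, 0.1 mM Ca2+, 5 mM magnesium acetate, 10 μM [32P]ATP, 2 μg/mL phosphatidylserine plus 0.2 μg/mL diolein. Compounds mostly at 10⁻⁴ M; activity expressed as percent of control.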
# [4] = tested on: MCF7S; assay: Agonistic activity in MCF-7 cell proliferation.; format: functional, Homo sapiens
# Procedure, shortened: (§3)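 MCF-7 cells grown in phenol red-free medium with 5% dextran-coated charcoal-treated serum, tested 10 pM to 1 μM. DNA content read after growth. Agonism expressed relative to the maximum response with E2 (=100%), whatever the concentration. EC50 (50% of maximum response) taken from two separate experiments.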
# [5] = organism: Rattus norvegicus; assay: Percent stimulation or inhibition of protein kinase C III activity for protamine sulfate in the presence of EGTA.; parameters: concentration or dose not given beside the values; details: values are per cent of control
# Procedure, shortened: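 Rat brain type III (α) PKC, purified, with protamine sulfate as substrate and 0.5 mM EGTA in place of Ca2+, phosphatidylserine and diolein; 5 mM magnesium acetate, 10 μM [32P]ATP. Most compounds at 10⁻⁴ M; percent of control activity.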
# [6] = molecular target: Estrogen receptor (Bos taurus) (UniProt Q9XSB5+P49884); assay: Relative binding affinity for calf uterus estrogen receptor after 2 hr at 0 degree C; format: protein assay
# Procedure, shortened: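 Calf uterus cytosol ER incubated 2 h at 0 °C with [6,7-3H]-17β-estradiol and competitor. RBA given relative to estradiol (=100%), mean of at least four determinations.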
# [7] = tested on: BT-20; assay: (§4) Cytotoxic effect on ER-negative BT20 cell proliferation; format: functional, Homo sapiens; parameters: concentration or dose not given beside the values
# Procedure, shortened: (§5)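 ER-negative BT20 cells, no E2, test compound at 3–10 μM for 6 days. DNA read as percent of untreated control. IC30 is the concentration inhibiting growth by 30%; percent inhibition taken at 10⁻⁵ M. Means of two experiments, triplicate wells.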
# [8] = tested on: BT-20; assay: as §4; format: functional; details: Homo sapiens; procedure, shortened: as §5
# [9] = tested on: MCF7S; assay: Antagonist activity against MCF-7 cell proliferation; format: functional, Homo sapiens
# Procedure, shortened: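 Phenol red-free MCF-7 cultures with 5% dextran-coated charcoal-treated serum, stimulated by 0.1 nM E2. Proliferation read as DNA content after 8 days relative to E2 alone. Percent antagonism is the inhibition at 10⁻⁶ M test compound versus 10⁻¹⁰ M E2. IC50 (50% of maximum response) from two separate experiments.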
# [10] = tested on: MCF7S; assay: Agonist activity against MCF-7 cell proliferation; format: functional, cell-based; details: Homo sapiens; procedure, shortened: as §3
# [11] = molecular target: T1, Protein kinase C, PKC; classical (Rattus norvegicus); assay: Percent stimulation or inhibition of protein kinase C with [Ca2+] for phosphatidylserine and diolein(PS+DO); format: protein assay; parameters: concentration or dose not given beside the values; details: values are per cent of control; procedure, shortened: as §2
# [12] = molecular target: T1, Protein kinase C, PKC; classical (Rattus norvegicus); assay: Percent stimulation or inhibition of protein kinase C with [Ca2+] for phosphatidylserine (PS); format: protein assay; procedure, shortened: as §1
Compound,residual activity [1] [%],Inhibition [2] [%],residual activity [3] [%],Agonism [4] [%],residual activity [5] [%],RBA [6] [%],Inhibition [7] [%],IC30 [8] [nM],Antagonism [9] [%],EC50 [10] [nM],residual activity [11] [%],residual activity [12] [%],residual activity ([12]; values are per cent of control) [%]
COc1ccc(/C(=C(\C#N)c2ccccc2)c2ccc(O)cc2)cc1,100,36,100,26,100,,,,,,,,
N#CC(=C(c1ccccc1)c1ccccc1)c1ccccc1,126,16,106,68,106,,,,,,,,
CC(C)C=C(c1ccc(O)cc1)c1ccc(O)cc1,,22,70,65,95,58,40,8400,5,18,,,
CCC(=C(c1ccc(O)cc1)c1ccc(OCCN(C)C)cc1)c1ccccc1,27,81,2,10,94,,,,,,,,
CCN(CC)CCOc1ccc(/C(=C(/C#N)c2ccccc2)c2ccc(O)cc2)cc1,20,77,,16,,,,,,,2,20,
N#C/C(=C(\c1ccccc1)c1ccc(O)cc1)c1ccccc1,107,30,,99,90,,,,,,87,,
CC(C)C(Cl)=C(c1ccc(O)cc1)c1ccc(O)cc1,,30,83,96,85,70,45,7600,12,0.16,,,
Cc1ccc(/C(=C(/C#N)c2ccccc2)c2ccc(O)cc2)cc1,107,38,95,55,77,,,,,,,,
N#C/C(=C(/c1ccccc1)c1ccc(O)cc1)c1ccccc1,96,12,104,94,94,,,,,,,,
COc1ccc(/C(=C(/C#N)c2ccccc2)c2ccc(O)cc2)cc1,100,13,,25,,,,,,,100,100,
Cc1ccc(C(C#N)=C(c2ccc(O)cc2)c2ccc(O)cc2)cc1,84,38,38,71,46,,,,,,,,
CC/C(=C(/c1ccccc1)c1ccc(OCCN(C)C)cc1)c1ccccc1,36,79,,100,,,,,,,30,36,
Oc1ccc(C(=C2CCCCCC2)c2ccc(O)cc2)cc1,,16,71,96,93,17,20,,21,2.65,,,
CCN(CC)CCOc1ccc(C(=C(C#N)c2ccccc2)c2ccc(OCCN(CC)CC)cc2)cc1,20,94,10,62,101,,,,,,,,
Cc1ccc(/C(=C(/C#N)c2ccc(O)cc2)c2ccc(O)cc2)cc1,113,35,80,69,90,,,,,,,,
N#C/C(=C(/c1ccccc1)c1ccc(O)cc1)c1ccc(O)cc1,94,17,87,98,86,,,,,,,,

Compound,residual activity [1] [%],Inhibition [2] [%],residual activity [3] [%],Agonism [4] [%],residual activity [5] [%],RBA [6] [%],Inhibition [7] [%],IC30 [8] [nM],Antagonism [9] [%],EC50 [10] [nM],residual activity [11] [%],residual activity [12] [%],residual activity ([12]; values are per cent of control) [%]
NCC(=C(c1ccc(O)cc1)c1ccc(O)cc1)c1ccccc1,78,19,53,76,20,9.7,24,20000,20,0.14,,,
CC(C)Oc1ccc(/C(=C(\C#N)c2ccccc2)c2ccc(O)cc2)cc1,138,61,101,33,86,,,,,,,,
CC(C)Oc1ccc(/C(=C(/C#N)c2ccccc2)c2ccc(O)cc2)cc1,,57,,22,,,,,,,94,170,
CN(C)Cc1cc(C(=C(C#N)c2ccccc2)c2ccc(O)c(CN(C)C)c2)ccc1O,,36,,31,,,,,,,,,26
CC(C)Oc1ccc(C(=C(C#N)c2ccccc2)c2ccc(OC(C)C)cc2)cc1,100,32,100,40,100,,,,,,,,
CCN(CC)CCOc1ccc(/C(=C(\C#N)c2ccccc2)c2ccc(O)cc2)cc1,10,89,1,12,88,,,,,,,,
Oc1ccc(C(=C2CCCCC2)c2ccc(O)cc2)cc1,111,12,81,97,91,26,12,,23,4.51,,,
N#CC(=C(c1ccccc1)c1ccccc1)c1ccc(O)cc1,92,8,113,90,103,,,,,,,,
C[C@]12CC[C@@H]3c4ccc(O)cc4CC[C@H]3[C@@H]1CC[C@@H]2O [ESTRADIOL],77,25,89,100,99,,,,,,,,
COc1ccc(C(=C(C#N)c2ccccc2)c2ccc(OC)cc2)cc1,98,8,100,34,92,,,,,,,,
N#C/C(=C(\c1ccccc1)c1ccc(O)cc1)c1ccc(O)cc1,97,30,91,100,68,,,,,,,,
N#CC(=C(c1ccc(O)cc1)c1ccc(O)cc1)c1ccccc1,94,30,42,62,50,,,,,,,,
CCN(CC)CCOc1ccc(C(C#N)=C(c2ccccc2)c2ccccc2)cc1,43,53,20,71,96,,,,,,,,
CC/C(=C(\c1ccccc1)c1ccc(OCCN(C)C)cc1)c1ccccc1 [TAMOXIFEN],49,49,,21,107,,,,,,21,,
Oc1ccc(C(=C2CCCC2)c2ccc(O)cc2)cc1,,6,42,100,40,23,10,,1,130,,,
N#CC(=C(c1ccc(O)cc1)c1ccc(O)cc1)c1ccc(O)cc1,38,39,32,85,33,,,,,,,,
